Compounds with a hit are over-represented: about 1.5% of the library has one in this group of screens.
APJ ag: agonists of human APJ apelin receptor | P35414 | CHO-K1 APJ PathHunter beta-arrestin, luminescence; 0% DMSO wells, 100% apelin | activation, % at 20 µM | 330,000 compounds, 0.11% hits | AID 2520;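 active = activation more than six SD over the plate average, tested at 20 µM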
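Assay system – PathHunter CHO-K1 APJ (AGTRL-1) beta-arrestin reporter cells · Compound – one dose, 20 µM compound, 1% DMSO · Timing – compound 90 min 25 °C, reagent 1 h · Measured by – luminescence from split beta-galactosidase complementation, Galacton Star/Emerald II substrate · Measure – beta-arrestin recruitment to APJ as agonist activity, luminescent signal · Benchmarks – DMSO vs Apelin-13 10 nM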
NTR1 ag: activates human neurotensin receptor 1 | activation, % at 20 µM | 330,000 compounds, 0.17% hits | P30989 | NTR1-U2OS beta-arrestin-GFP spot imaging, agonist mode;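 active = activation at or above 40% of the spot to cytoplasm intensity ratio, with at least 20 cells analyzed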
CCR6 antag: antagonists of human CCR6 receptor; P51684; CHO-K1 CCR6 PathHunter beta-arrestin, luminescence, CCL20-stimulated; inhibition, % at 20 µM; 340,000 compounds, 0.49% hits; AID 493098;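 active = compounds whose inhibition of the agonist-driven luminescence signal at 20 µM reaches about 50%, limit read from the data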;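 also: cells stimulated with CCL20 at 14 nM final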
m5-HT2A agonist: mouse HTR2A agonism via beta-arrestin recruitment; P35363; activation, % at 7.6 µM; 360,000 compounds, 0.66% hits; CHO-K1 mHTR2A beta-arrestin complementation, luminescence; percent of 30 µM serotonin response;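 active = activation above a run cutoff, the mean activation of all tested compounds plus 3 SD, cut at about 14% in these data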
Target sequence (P35363 whole entry, looked up): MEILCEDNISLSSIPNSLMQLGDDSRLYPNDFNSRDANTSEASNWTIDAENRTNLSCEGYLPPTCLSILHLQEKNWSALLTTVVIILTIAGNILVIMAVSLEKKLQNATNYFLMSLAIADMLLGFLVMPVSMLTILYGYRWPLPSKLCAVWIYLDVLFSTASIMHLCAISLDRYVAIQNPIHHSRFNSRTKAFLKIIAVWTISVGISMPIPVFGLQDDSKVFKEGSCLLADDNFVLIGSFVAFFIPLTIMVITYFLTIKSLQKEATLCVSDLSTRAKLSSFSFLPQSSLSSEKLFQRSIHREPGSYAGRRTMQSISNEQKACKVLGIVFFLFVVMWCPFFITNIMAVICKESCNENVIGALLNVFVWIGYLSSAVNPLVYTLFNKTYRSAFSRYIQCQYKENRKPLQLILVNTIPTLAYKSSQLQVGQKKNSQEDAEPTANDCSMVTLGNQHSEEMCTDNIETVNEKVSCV
CXCR6 inh: inhibitors of human CXCR6 receptor; O00574; CHO-K1 PathHunter CXCR6 beta-arrestin, luminescence; inhibition, % at 20 µM; 360,000 compounds, 0.36% hits; AID 602244; in the data active = inhibition above about 34%, passing the limit was not always enough;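 also: antagonist mode with CXCL16 agonist at 10 nM final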
APJ antagonist: antagonists of human APJ apelin receptor. CHO-K1 APJ beta-arrestin complementation, luminescence. inhibition, % at 20 µM. 330,000 compounds, 0.32% hits;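 active = inhibition above about 40% at 20 µM, limit read from the data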;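 also: cells challenged with 10 nM apelin-13 agonist together with compound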
MOR ag counter: OPRM1 agonism in mouse HTR2A counterscreen; shares compounds with m5-HT2A agonist; U2OS OPRM1 beta-arrestin PathHunter, luminescence; DMSO 0%, DAMGO 9.3 µM 100%; activation, % at 9.3 µM; 2,300 compounds, 5.3% hits; AID 624380;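 active = mean activation above the mean of DMSO-only wells plus 3 SD, cut at about 0.5% in these data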
HTR2A ag conf: mouse HTR2A agonism confirmed. shares compounds with m5-HT2A agonist. CHO-K1 PathHunter beta-arrestin recruitment, luminescence; DMSO 0%, 30 µM serotonin 100%. activation, % at 7.6 µM. 2,300 compounds, 19% hits. AID 624381;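 active = mean activation across triplicates above the hit threshold derived in the original primary screen, cut at about 15% in these data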
Hits are given with their value; n = inactive; x = not tested or not shown.

SMILES	APJ ag	NTR1 ag	CCR6 antag	m5-HT2A agonist	CXCR6 inh	APJ antagonist	MOR ag counter	HTR2A ag conf
O=C(O)C1CCCCC1C(=O)NCCc1ccccc1 (centres undefined)	n	n	n	15	n	n	n	n
CC(=O)N1C[C@H]2CON(C)[C@H]2C[C@H]1c1cccc(-c2cc(Cl)cc(Cl)c2)c1	x	x	x	n	n	x	x	x
O=C1Cn2nnc(-c3ccccc3)c2C2c3ccccc3CCN12 (centres undefined)	x	x	x	n	n	x	x	x
FC(F)(F)Oc1ccc(Nc2nc(N3CCOCC3)nc(N3CCOCC3)n2)cc1	n	n	n	14.6	n	n	n	n
CCn1cc(C(=O)NCCCN2CCCC(C)C2)c(=O)c2cc(S(=O)(=O)N3CCOCC3)ccc21 (centres undefined)	n	n	n	21.1	n	n	n	n
Brc1cccc(CN2CCN(c3ncccn3)CC2)c1	n	n	n	33.5	n	n	n	83.7
CCC(CC)C(=O)NCCc1cc2ccc(C)cc2[nH]c1=O	n	n	n	21	n	n	n	n
Cc1ccc(CC2(C)C(=O)Nc3c(Cl)cccc32)cc1 (centres undefined)	x	x	x	n	n	x	x	x
N#Cc1cc(N2CCCCC2)c([N+](=O)[O-])cc1C#N	n	n	n	n	n	n	x	x
CN1C(=O)C(CC(=O)NC2CCCCC2)SC1=Nc1ccccc1 (centres undefined)	n	n	n	22.8	n	n	n	n
CCOC(=O)C1(CCOC)CCN(C(=O)Cc2ccc3ccccc3c2)CC1	n	n	n	n	n	n	x	x
CCN1C(=O)[C@H]2[C@@H](c3ccc(OC)cc3)N3C(=O)CN(CC4CC4)C(=O)[C@@]3(C)[C@H]2C1=O	n	n	n	21	n	n	n	n
CC(C)(C)c1csc(NC(=O)c2c(F)c(F)c(F)c(F)c2F)n1	n	n	n	17.5	n	n	n	15.2
Cc1c(C2(O)CCCCC2)[nH]c2cc(C(F)(F)F)ccc12	n	n	n	18.8	n	n	1.0	n
Cc1cccc(C)c1NC(=O)CN(C)C(=O)CC1OC(=O)c2ccccc21 (centres undefined)	n	n	n	18	n	n	n	n
CCN(CC)CCSc1nc2ccccc2c(=S)n1-c1ccccc1	n	n	n	x	x	n	x	x
COc1ccc(Cn2c(-c3ccc(OC)cc3)nc3c(c(=O)c4ccccc4n3C)c2=O)cc1	n	n	x	x	x	n	x	x
Cc1cc(=O)oc2cc(OCC(O)Cn3ccnc3)ccc12 (centres undefined)	n	n	n	n	n	n	x	x
C[C@H](NC(=O)c1[nH]cnc1C(=O)Nc1ccccc1F)c1ccccc1	x	x	x	n	n	x	x	x
O=C(O)CSc1cnc2ccccc2n1	n	n	n	18.0	n	n	n	n
CCc1ccc(/C(C)=N/NS(=O)(=O)c2ccc(OC)cc2)s1	n	n	n	n	n	n	x	x
CN(C)c1ccc(C(C(=O)NCc2ccccc2)N(Cc2cccnc2)C(=O)c2snc(C(N)=O)c2N)cc1 (centres undefined)	n	n	n	19	n	n	n	n
Cc1cccc(CN2CCN(c3ncccn3)CC2)c1	n	n	n	37.1	n	n	n	92.9
COC(=O)c1cc(NC(=O)c2c(F)c(F)c(F)c(F)c2F)cc(C(=O)OC)c1	n	n	n	18	n	n	n	n
COc1ccc(C(=O)COC(=O)CCCC(=O)NC2CCCCC2)cc1	n	n	n	n	n	n	x	x
SMILES	APJ ag	NTR1 ag	CCR6 antag	m5-HT2A agonist	CXCR6 inh	APJ antagonist	MOR ag counter	HTR2A ag conf
Cc1cc(C)nc(NNS(=O)(=O)c2c(C)cc(C(C)(C)C)cc2C)n1	n	n	n	n	n	n	x	x
CCCN1CCN(C(=S)Nc2ccc(S(N)(=O)=O)cc2)CC1	n	n	n	16	n	n	n	n
COc1ccc(C(C)(C)C)cc1NC(=O)CCCN1C(=O)CN(C)C1=O	n	n	n	n	n	n	x	x
COc1ccc(CCNC(=O)C(C(=O)c2ccc(F)cc2)n2ccccc2=O)cc1OC (centres undefined)	n	n	n	n	n	n	x	x
COc1ccc(CCN(C)C2CCCN(C(=O)Cn3cnnn3)C2)cc1OC (centres undefined)	n	n	n	n	n	n	x	x
CCN1C(=O)[C@H]2[C@@H](c3ccc(Cl)cc3)N3C(=O)CN(CC4CC4)C(=O)[C@@]3(C)[C@H]2C1=O	n	n	n	n	n	n	x	x
O=C(COC(=O)Cc1ccc(F)cc1)NC(=O)NC1CCCC1	n	n	n	n	n	n	x	x
O=C(CN1C(=O)NC2(CCc3ccccc32)C1=O)Nc1ccccc1C(F)(F)F (centres undefined)	n	n	n	n	n	n	x	x
Cc1ccc(-c2nc3cccnc3o2)cc1NC(=O)COc1ccc(Cl)cc1C	n	n	n	n	n	n	x	x
O=C(O)C1CC=CCC1C(=O)Nc1cccc(Cl)c1 (centres undefined)	n	n	n	n	n	n	x	x
CCc1cccc(CC)c1NC(=O)COC(=O)C1(C)CC1(Cl)Cl (centres undefined)	n	n	n	16.7	n	n	n	n
O=C(O)C1CC=CCC1C(=O)NCCc1cccc(Cl)c1 (centres undefined)	n	n	n	24	n	n	n	n
COc1ccccc1C(=O)Nc1cc(-c2ccc(C)cc2)no1	n	n	n	n	n	n	x	x
CN(CC(=O)Nc1cccnc1)S(=O)(=O)c1ccc(Br)cc1	n	n	n	16.9	n	n	n	n
CCc1ccc(OCCCC(=O)Nc2ccc(S(=O)(=O)Nc3cc(C)nc(C)n3)cc2)cc1	n	n	n	14.9	n	n	n	n
Cn1c(Cn2c(=O)sc3ccccc32)nnc1SCC(=O)Nc1ccccc1	n	n	n	20	n	n	n	n
Cc1cccc(NC(=O)COC(=O)c2nn(-c3ccccc3C(F)(F)F)cc2O)c1C	x	x	x	n	n	x	x	x
N#CCC(=N)N1CCN(c2cccc(Cl)c2)CC1	n	n	n	15.1	n	n	n	n
CCc1ccc(/C=C/C(=O)C2C(=O)c3ccccc3C2=O)cc1	n	n	n	n	n	n	x	x
CCN1CCN(C(CNS(=O)(=O)c2ccc(OC)cc2)c2cccnc2)CC1 (centres undefined)	n	n	n	15	n	n	n	n
C#C[C@]1(O)CCC2C3CCC4=CC(=O)CC[C@@H]4C3CC[C@@]21C (some centres undefined)	n	n	n	15.0	n	n	n	n
